{
  "source": "paper PMC3530405",
  "about": "(Journal of immunology (Baltimore, Md. : 1950), 2012)",
  "format_in_all_cases": "biochemical",
  "key": {"ERAP2^K [1]": {"molecular_target": "T1, ERAP2^K (Homo sapiens, UniProt Q6P179)", "T1 sequence (Q6P179 whole entry)": "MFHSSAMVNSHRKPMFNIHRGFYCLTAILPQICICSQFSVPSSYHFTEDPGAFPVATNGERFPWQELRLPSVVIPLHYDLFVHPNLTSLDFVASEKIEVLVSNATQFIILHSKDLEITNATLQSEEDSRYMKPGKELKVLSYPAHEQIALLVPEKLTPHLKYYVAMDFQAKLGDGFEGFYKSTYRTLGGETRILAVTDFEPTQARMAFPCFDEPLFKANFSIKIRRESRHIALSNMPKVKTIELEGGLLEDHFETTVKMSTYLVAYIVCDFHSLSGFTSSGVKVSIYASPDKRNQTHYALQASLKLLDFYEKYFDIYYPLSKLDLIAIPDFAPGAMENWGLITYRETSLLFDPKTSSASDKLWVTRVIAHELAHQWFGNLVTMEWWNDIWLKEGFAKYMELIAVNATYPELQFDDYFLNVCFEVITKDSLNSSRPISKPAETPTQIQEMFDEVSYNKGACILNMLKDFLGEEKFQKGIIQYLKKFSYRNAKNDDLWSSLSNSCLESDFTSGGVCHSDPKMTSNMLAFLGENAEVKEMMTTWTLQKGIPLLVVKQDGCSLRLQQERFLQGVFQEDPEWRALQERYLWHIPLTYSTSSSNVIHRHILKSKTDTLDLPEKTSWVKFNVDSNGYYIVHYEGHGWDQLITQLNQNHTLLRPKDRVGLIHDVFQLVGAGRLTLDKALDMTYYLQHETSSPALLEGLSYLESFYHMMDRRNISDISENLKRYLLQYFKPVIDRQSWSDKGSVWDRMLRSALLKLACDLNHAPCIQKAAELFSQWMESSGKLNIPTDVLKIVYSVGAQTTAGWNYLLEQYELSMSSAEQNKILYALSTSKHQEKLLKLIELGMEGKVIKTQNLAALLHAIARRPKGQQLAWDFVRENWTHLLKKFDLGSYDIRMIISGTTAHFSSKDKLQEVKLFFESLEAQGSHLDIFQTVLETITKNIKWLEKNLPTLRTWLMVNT", "test": "Peptide trimming by ERAP2^K", "conditions": "for trimming rate relative to ERAP1: ERAP2^K compared to ERAP1", "method_in_brief": "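20 μM peptide was incubated with 100 to 4,000ng (7.3 to 293.6nM) ERAP1 or recombinant ERAP2 at 37°C for 15 min to 1 hour in 50mM HEPES pH 7.0, 100mM NaCl. Reactions were stopped with 0.1% TFA, centrifuged, and run on C18 RP-HPLC (5–50% acetonitrile, A220). Initial rates were taken under <30% completion, and enzymes were compared in parallel. Products were identified by peptide controls and MS; epitope destruction was measured from accumulated smaller peptides.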"}, "ERAP2^N [2]": {"molecular_target": "T2, ERAP2^N (Homo sapiens, UniProt Q6P179, K392N)", "T2 sequence (Q6P179 whole entry K392N)": "as the sequence (Q6P179 whole entry) above, with K392N counted along it", "test": "Peptide trimming by ERAP2^N", "conditions": "20 μM precursor; for trimming rates, comparison of alleles: ERAP2^N vs ERAP2^K, 37°C, pH 7.0"}, "ERAP2^N [3]": {"molecular_target": "T2, ERAP2^N", "test": "Inhibition of R-AMC hydrolysis by ERAP2^N", "conditions": "ERAP2^N vs ERAP2^K, Ki values only in Figure 7B", "method_in_brief": "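His-tagged recombinant human ERAP2 (N392 or K392 form), baculovirus-expressed in Hi5 insect cells, Ni-NTA purified and thawed once before use. R-AMC hydrolysis was tracked against rising inhibitor concentrations by fluorescence (ex 380 nm, em 460 nm) over 5 min, with the slope taken as the rate.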"}, "ERAP2^N [4]": {"molecular_target": "T2, ERAP2^N", "test": "Trimming of […] by ERAP2 alleles", "conditions": "ERAP2^N vs ERAP2^K; MS (LTQ Orbitrap), <30% completion"}, "ERAP2^K [5]": {"molecular_target": "T1, ERAP2^K", "test": "R-AMC hydrolysis / Michaelis-Menten analysis by ERAP2^K"}, "ERAP2^N [6]": {"molecular_target": "T2, ERAP2^N", "test": "R-AMC hydrolysis / Michaelis-Menten analysis by ERAP2^N"}, "[7]": {"conditions": "precursor carrying N-terminal leucine"}, "[8]": {"conditions": "ERAP2^K, Michaelis-Menten analysis"}},
  "note": "“Also recorded” adds a separate entry of the source.",
  "data": [
    {"compound": "LSRYWAIRTR", "values": [
      {"measurement": "epitope generation from precursor", "setting": "ERAP2^K [1]; ERAP2^K, RP-HPLC, 20 μM peptide, 37°C, pH 7.0", "value": "essentially failing to produce detectable amounts of mature epitope; also recorded: absence of a visible epitope peak produced by ERAP2^K"},
      {"measurement": "trimming rates, comparison of alleles", "setting": "ERAP2^N [2]", "value": "drastically different"}
    ]},
    {"compound": "Amastatin", "values": [
      {"measurement": "inhibition of the two ERAP2 alleles", "setting": "ERAP2^N [3]", "value": "nearly identical"}
    ]},
    {"compound": "ASRHHAFSFR", "values": [
      {"measurement": "epitope generation rate, fold faster", "setting": "ERAP2^N [4]", "value": "about 2 fold"}
    ]},
    {"compound": "SRHHAFSFR", "values": [
      {"measurement": "all three enzymes: epitope generation vs destruction", "setting": "ERAP2^K [1]; ERAP1, ERAP2^N and ERAP2^K, precursor carrying N-terminal leucine", "value": "generated the epitope faster than they destroyed it"},
      {"measurement": "trimming rate relative to ERAP1", "setting": "ERAP2^K [1]; [7]", "value": "negligible compared to that of ERAP1"}
    ]},
    {"compound": "Cc1cc(=O)oc2cc(NC(=O)[C@@H](N)CCCN=C(N)N)ccc12", "note": "[R-AMC, L-Arginyl-7-amido-4-methyl coumarin]", "values": [
      {"measurement": "lowering of kcat constant", "setting": "ERAP2^K [5]; ERAP2^K vs ERAP2^N", "value": "about 18 fold"},
      {"measurement": "Km", "setting": "ERAP2^K [5]; [8]", "value": "17 ± 5", "unit": "µM"},
      {"measurement": "kcat", "setting": "ERAP2^K [5]; [8]", "value": "5.8±0.4 ×10^−3 sec^−1"},
      {"measurement": "rate of hydrolysis", "setting": "ERAP2^K [5]; ERAP2^K, fluorescence ex 380 nm, em 460 nm, 5 min", "value": "4.8±3", "unit": "mmol/mol sec^−1"},
      {"measurement": "change of substrate affinity between polymorphic states", "setting": "ERAP2^K [5]; ERAP2^N vs ERAP2^K", "value": "less than 2 fold"},
      {"measurement": "Km", "setting": "ERAP2^N [6]; Michaelis-Menten analysis", "value": "30 ± 9", "unit": "µM"},
      {"measurement": "kcat", "setting": "ERAP2^N [6]; Michaelis-Menten analysis", "value": "104±9 ×10^−3 sec^−1"},
      {"measurement": "rate of hydrolysis", "setting": "ERAP2^N [6]; fluorescence ex 380 nm, em 460 nm, 5 min", "value": "78±1 mmol product/mol enzyme sec^−1"}
    ]},
    {"compound": "RSRYWAIRTR", "values": [
      {"measurement": "trimming rates, comparison of alleles", "setting": "ERAP2^N [2]", "value": "almost identical rates by both ERAP2 alleles; also recorded: essentially identical for both alleles"}
    ]},
    {"compound": "LSRHHAFSFR", "values": [
      {"measurement": "trimming rate relative to ERAP1", "setting": "ERAP2^K [1]; [7]", "value": "much less efficient"}
    ]},
    {"compound": "WLRRYLENGK", "values": [
      {"measurement": "trimming rate difference between alleles", "setting": "ERAP2^N [2]; ERAP2^N versus ERAP2^K", "value": 165, "unit": "fold"}
    ]}
  ]
}
